# M4 PAM: positive allosteric modulators of human muscarinic M4 receptor. P08173. CHO-K1 hM4/Gqi5, Fluo-8 calcium fluorescence, ACh EC20; 0% = ACh EC20, 100% = maximal ACh. activation, % at 3 µM. hit rate 0.4% among 360,000;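 active = activation above its plate's cutoff, the mean activation of sample wells plus 3 SD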
# Target sequence (P08173 whole entry, looked up): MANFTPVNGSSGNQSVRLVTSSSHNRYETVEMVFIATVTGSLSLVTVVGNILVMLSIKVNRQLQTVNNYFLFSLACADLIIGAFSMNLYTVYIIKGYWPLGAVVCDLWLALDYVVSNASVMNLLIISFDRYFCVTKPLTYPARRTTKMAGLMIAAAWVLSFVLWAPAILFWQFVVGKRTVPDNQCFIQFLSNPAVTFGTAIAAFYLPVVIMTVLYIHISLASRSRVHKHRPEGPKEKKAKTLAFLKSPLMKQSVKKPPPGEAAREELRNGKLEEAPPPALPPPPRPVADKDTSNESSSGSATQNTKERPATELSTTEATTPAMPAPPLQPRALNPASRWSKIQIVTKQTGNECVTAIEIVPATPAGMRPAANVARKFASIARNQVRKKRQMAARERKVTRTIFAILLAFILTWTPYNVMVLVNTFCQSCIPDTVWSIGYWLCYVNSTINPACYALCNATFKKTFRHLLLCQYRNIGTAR
# M5 PAM: positive allosteric modulators of human muscarinic M5 receptor; P08912; CHO-K1 hM5, Fluo-8 calcium, ACh EC20 PAM; 0% = ACh EC20, 100% = ACh EC100; activation, % at 3 µM; hit rate 0.3% among 360,000; AID 624038;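 active = activation above the run cutoff, the mean activation of all test compounds plus 3 SD, cut at about 18% in these data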
#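 Assay system: CHO-K1 hM5 cells. Also added: acetylcholine at EC20 concentration, added after compound. Dosing: 3 µM, single dose. Times: compound preincubation 140 s before EC20 acetylcholine addition. Signal: Fluo-8 calcium fluorescence. Measure: % activation relative to EC20 and EC100 ACh responses. Repeats: singlicate, one well per test compound.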
# CHRM4 antagonist: antagonists of human muscarinic M4 receptor (CHRM4) | P08173 | CHO-hM4 cells, ACh EC80, Fluo-8 calcium fluorescence | inhibition, % at 3 µM | hit rate 0.73% among 360,000;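 active = inhibition above its plate's cutoff, the mean inhibition of sample wells plus 3 SD, cut at about 27% in these data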;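 note: 0% = acetylcholine EC80 with DMSO and 100% = DMSO without agonist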
# CHRM4 agonist: agonists of human muscarinic M4 receptor (CHRM4); hit rate 0.14% among 360,000; CHO-K1 hM4/Gqi5, Fluo-8 calcium fluorescence; vehicle 0%, full acetylcholine response 100%; AID 624127; activation, % at 3 µM;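 active = activation above the run mean over all test wells plus 3 SD, cut at about 32% in these data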;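 note: peak over basal fluorescence ratio per well then scaled between controls; 0% = DMSO wells and 100% = acetylcholine at EC100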
# M5 antag: CHRM5 antagonism in calcium assay; CHO-hM5 cells, Fluo-8 calcium fluorescence, ACh EC80; hit rate 0.59% among 360,000; inhibition, % at 3 µM;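 active = inhibition above a per-plate cutoff, the mean of that plate's test compounds plus 3 SD, cut at about 27% in these data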;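 note: 0% = acetylcholine EC80 with DMSO and 100% = DMSO without agonist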
# M5 ag: CHRM5 agonism in calcium assay; CHO-K1 hM5 cells, Fluo-8 calcium fluorescence; 0% DMSO wells, 100% maximal acetylcholine response; activation, % at 3 µM; hit rate 0.19% among 360,000; AID 624037;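 active = activation above the run's mean over test compounds plus 3 SD, cut at about 23% in these data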;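 note: signal is peak over basal fluorescence ratio across the kinetic read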
# Active calls of the source: *; ! = a repeat was not active. Sampled rows, rich in hits. Any-hit rate of the full collection: about 1.8%.
SMILES,M4 PAM,M5 PAM,CHRM4 antagonist,CHRM4 agonist,M5 antag,M5 ag
O=C(CNC(=O)c1nc[nH]c1C(=O)NCC(=O)OCc1ccccc1)OCc1ccccc1,-8.5,-26.1,17.4,22.2,21.1,6.3
COc1ccc(C2(C)NC(=O)N(CC(=O)Nc3cccnc3Cl)C2=O)cc1 (stereo not given),-2.1,-4.2,3.8,2.4,4.3,9.9
O=C(CSc1nnc(-c2ccncc2)o1)Nc1cc(Cl)ccc1C(=O)O,-0.3,-1.1,-3.6,-0.2,9.5,2.9
Cc1ccc(S(=O)(=O)c2ccsc2NC(=O)c2ccccc2)cc1,-0.1,-8.0,-10.4,-0.1,1.3,1.2
CC(C)CNC(=O)C1(C)CCCN1C(=O)c1csnn1 (stereo not given),10.0,7.2,-2.2,0.1,14.2,-0.6
CCN(CC)CCOC(=O)C(Cc1ccco1)Cc1cccc2ccccc12 (stereo not given),-14.8,-27.4,17.4,12.5,28.5*,-16.0
CC1(c2ccc(OC(F)F)cc2)NC(=O)N(CC(=O)Nc2ccc3[nH]c(=O)[nH]c3c2)C1=O (stereo not given),6.1,6.2,7.2,1.0,0.6,2.5
CC1OC2CC(=O)OC2C2=C1C(=O)c1c(O)cccc1C2=O (stereo not given),5.6,2.4,29.2*,8.0,45.4*,20.2
CN1CCN(CCCNC(=O)CCc2nnc3n(Cc4ccccc4Cl)c(=O)c4ccccc4n23)CC1,15.9*,4.7,-6.2,1.8,-1.4,-5.6
O=C(CCN1C(=O)/C(=C\c2ccc(F)cc2)SC1=S)Nc1ccc(O)cc1,0.6,-4.1,0.3,2.9,-1.5,-1.0
COc1ccccc1C(CNC(=O)c1cccc(S(=O)(=O)N2c3ccccc3CC2C)c1)N(C)C (stereo not given),-16.2,-47.2,20.5,2.9,77.8*,-11.2
COc1ccc(N2CC(C(=O)Nc3c4c(nn3-c3ccc(OC)cc3)CS(=O)(=O)C4)CC2=O)cc1 (stereo not given),19.7*,-1.6,-10.7,-0.2,-15.2,-2.2
Cc1noc(C)c1S(=O)(=O)Nc1ccc(C(=O)N2CCN(c3cccc(Cl)c3)CC2)cc1,-6.1,-21.0,6.2,34.6*,27.3*,7.0
COc1ccc(N2CCN(c3ncnc4c3[nH]c3ccccc34)CC2)cc1,-11.2,-21.0,28.4*,22.8,28.4*,7.8
CC1(c2ccc(OC(F)F)cc2)NC(=O)N(CC(=O)Nc2ccc3c(c2)OCO3)C1=O (stereo not given),3.1,0.7,8.0,32.1*,17.5,40.9*
OC(c1ccccc1)(c1ccccc1)C1CCN(CCCOc2ccc3c(c2)CCCC3)CC1,-12.0,-23.5,31.8*,14.9,26.5,-2.6
Cc1cccc(N(C(=O)c2snc(C(N)=O)c2N)C(C(=O)NCC2CCCO2)c2ccc(N(C)C)cc2)c1C (stereo not given),-5.5,3.8,-0.2,0.5,0.1,-1.6
Cc1cc(C)c(C#N)c(SCc2nnc(-c3ccccc3[N+](=O)[O-])o2)n1,-15.8,-21.0,7.2,24.3,46.7*,-2.4
O=C(CNC(=O)c1ccc(Cl)cc1Cl)OCn1nnc2ccccc2c1=O,-1.6,4.0,-4.7,4.8,-2.4,-0.8
CCN(CC)C(=S)Nc1ccc2nc3n(c(=O)c2c1)CCCCC3,2.7,2.1,-7.7,1.3,1.0,-1.8
CC(C)(C)OC(=O)NCCCCCc1cn(CC(=O)NCCCCCCCCCCC(=O)N2CCN(C(=O)OC(C)(C)C)CC2)nn1,-0.3,-9.1,2.5,5.5,12.4,6.5
CCC1CCCCN1CCCNC(=O)CSc1nc2nc(C)c(Cc3ccc(C)cc3)c(C)n2n1 (stereo not given),-13.8,-8.6,26.4*,0.9,8.4,-8.0
CCc1nnc(NC(=O)c2cc(-c3ccccn3)nc3ccccc23)s1,19.4*,2.2,-1.8,0.8,5.1,4.7
c1ccc(NN(Cc2ccccn2)c2ccccc2)cc1,7.4,-2.2,-13.6,-1.6,-0.8,-2.7
COc1ccc(/C=C(/NC(=O)c2ccco2)C(=O)Nc2cccc(C(=O)O)c2)cc1,1.2,-1.7,-6.3,2.1,10.1,-2.7
Cc1cc(SCC(=O)O)nc2ccccc12,14.2,18.3*!,-8.1,0.7,-11.6,3.3
COC(=O)C[C@@H]1CC[C@H](NC(=O)c2cnccn2)[C@@H](CO)O1,-2.7,1.5,-10.8,1.2,-8.5,2.3
